The source made the active and inactive calls. No cut-off for these calls is given here.
Columns and labels:
[1] = test system: Jurkat; assay: Effect on IKZF1 level in human Jurkat cells at upto 10 uM by Western blot analysis; assay type: functional, cell-based
In short: (§1)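 Jurkat cells were treated with graded concentrations for 6 h, alongside 10 μM pomalidomide. IKZF1, IKZF3 and GSPT1 were detected by Western blot, with GAPDH as the loading control.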

[2] = test system: Jurkat; assay: Effect on IKZF3 level in human Jurkat cells at upto 10 uM by Western blot analysis; assay type: functional, cell-based; in short: as §1
[3] = test system: Jurkat; assay: Effect on GSPT1 level in human Jurkat cells at upto 10 uM by Western blot analysis; assay type: functional, cell-based; in short: as §1
[4] = test system: Jurkat; assay: Upregulation of Ac-SMC3 level in human Jurkat cells measured after 6 hrs by Western blot analysis; assay type: functional, cell-based; conditions: dose 0.0001-1 µM
In short: (§2)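 Jurkat cells exposed to the indicated compound concentrations for 6 h. Ac-SMC3 and Ac-HH3 were detected by Western blot with GAPDH as loading control. Bands were quantified by densitometry and normalized to the DMSO-treated group. Data are mean ± SEM of two independent experiments, compared with DMSO by one-way ANOVA.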

[5] = test system: Jurkat; assay: Upregulation of Ac-SMC3 level in human Jurkat cells at 1 uM measured after 6 hrs by Western blot analysis; assay type: functional, cell-based; in short: as §2
[6] = test system: Jurkat; assay: Upregulation of Ac-tubulin level in human Jurkat cells at upto 1 uM measured after 6 hrs by Western blot analysis; assay type: functional, cell-based
In short: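 Jurkat cells were treated for 6 h at the indicated concentrations. Acetylated tubulin was probed by Western blot, with GAPDH as loading control.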

[7] = test system: Jurkat; assay: Upregulation of Ac-HH3 level in human Jurkat cells at 1 uM measured after 6 hrs by Western blot analysis; assay type: functional, cell-based; in short: as §2
[8] = test system: Jurkat; assay: Upregulation of Ac-SMC3 level in human Jurkat cells incubated for 6 hrs by Western blot analysis; assay type: functional, cell-based; conditions: dose <= 1.0 µM; in short: as §2
[9] = test system: Jurkat; assay: Upregulation of Ac-HH3 level in human Jurkat cells incubated for 6 hrs by Western blot analysis; assay type: functional, cell-based; in short: as §2
[10] = test system: HCT-116; assay: Upregulation of Ac-SMC3 level in human HCT-116 cells incubated for 6 hrs by Western blot analysis; assay type: functional, cell-based; conditions: dose 0.004-3.3 µM
In short: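 HCT116 cells were treated 6 h with the indicated concentrations. Ac-SMC3 was measured by Western blot with GAPDH as loading control, quantified by densitometry and normalized to the DMSO group. Data are mean ± SEM from two independent experiments; one-way ANOVA vs DMSO.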

[11] = test system: HCT-116; assay: Upregulation of Ac-HH3 level in human HCT-116 cells incubated for 6 hrs by Western blot analysis; assay type: functional, cell-based; conditions: dose 0.004-3.3 µM
In short: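 HCT116 cells were incubated with graded concentrations for 6 h. Ac-HH3 was detected by Western blot with GAPDH as the loading control, then quantified by densitometry and normalized to DMSO-treated cells. Data are mean ± SEM of two independent experiments, compared against DMSO by one-way ANOVA.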

[12] = test system: Jurkat; assay: Upregulation of Ac-HH3 level in human Jurkat cells measured after 24 hrs by Western blot analysis; assay type: functional, cell-based; conditions: dose <= 10000.0 nM
In short: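 Jurkat cells were incubated 24 h with the indicated concentrations. Ac-HH3 was detected by Western blot against a GAPDH loading control, quantified by densitometry and normalized to DMSO-treated cells. Data are mean ± SEM of two independent experiments; one-way ANOVA vs DMSO.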

[13] = test system: HCT-116; assay: Upregulation of Ac-HH3 level in human HCT-116 cells at 0.04 to 3.3 uM measured after 24 hrs by Western blot analysis; assay type: functional, cell-based; conditions: dose 0.04-3.3 µM
[14] = test system: THP-1; assay: Upregulation of Ac-HH3 level in human THP-1 cells at 0.04 to 3.3 uM measured after 24 hrs by Western blot analysis; assay type: functional, cell-based; conditions: dose 0.04-3.3 µM
In short: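 THP-1 cells were exposed to the compound at the indicated concentrations for 24 h, then immunoblotted for Ac-HH3, Ac-SMC3, Ac-tubulin and HDAC8 with GAPDH as loading control. Band intensities were quantified and normalized to the DMSO-treated group. Data are mean ± SEM of two independent experiments, analysed by one-way ANOVA against DMSO.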

[15] = test system: Jurkat; assay: Upregulation of AcHH3 level on human Jurkat cells at 0.04 to 10 uM measured after 48 hrs by Western blot analysis; assay type: functional, cell-based; conditions: dose 0.04-10 µM
[16] = test system: Jurkat; assay: Upregulation of AcHH4 level on human Jurkat cells at 0.04 to 10 uM measured after 48 hrs by Western blot analysis; assay type: functional, cell-based; conditions: dose 0.04-10 µM
[17] = test system: Jurkat; assay: Induction of apoptosis in human Jurkat cells assessed as increase in caspase 3/7 activity incubated for 48 hrs; assay type: functional, cell-based; conditions: dose upper 5.0 µM
[18] = test system: HCT-116; assay: Induction of apoptosis in human HCT-116 cells assessed as increase in caspase 3/7 activity incubated for 48 hrs; assay type: functional, cell-based; conditions: dose 12.5-5 µM
[19] = test system: Jurkat; assay: Induction of apoptosis in human Jurkat cells assessed as increase in caspase 3/7 activity at 5 uM incubated for 48 hrs; assay type: functional, cell-based
[20] = test system: HCT-116; assay: Induction of apoptosis in human HCT-116 cells assessed as increase in caspase 3/7 activity at 5 uM incubated for 48 hrs; assay type: functional, cell-based
[21] = test system: Jurkat; assay: Induction of apoptosis in human Jurkat cells at 1.1 to 10 uM measured after 24 to 48 hrs by AnnexinV/FITC and PI staining based flow cytometry analysis; assay type: functional, cell-based; conditions: dose 1.1-10 µM, time 24-48 hrs
[22] = test system: HCT-116; assay: Induction of apoptosis in human HCT-116 cells measured after 48 hrs by AnnexinV/FITC and PI staining based flow cytometry analysis; assay type: functional, cell-based; conditions: dose 1.1-10 µM
[23] = test system: HCT-116; assay: Induction of apoptosis in human HCT-116 cells assessed as necrotic cells at 1.1 uM measured after 48 hrs by AnnexinV/FITC and PI staining based flow cytometry analysis (reference value: […]); assay type: functional
[24] = test system: Jurkat; assay: Induction of ferroptosis in human Jurkat cells assessed as increase in lipid peroxidation incubated for 24 hrs by BODIPY 581/591 C11 staining based flow cytometry analysis; assay type: functional, cell-based; conditions: dose 0.37-10 µM
[25] = test system: HCT-116; assay: Induction of ferroptosis in human HCT-116 cells assessed as increase in lipid peroxidation at low concentration incubated for 24 hrs by BODIPY 581/591 C11 staining based flow cytometry analysis; assay type: functional, cell-based; conditions: dose 0.37-10 µM
[26] = test system: THP-1; assay: Induction of ferroptosis in human THP-1 cells assessed as increase in lipid peroxidation at 0.37 to 10 uM incubated for 24 hrs by BODIPY 581/591 C11 staining based flow cytometry analysis; assay type: functional, cell-based; conditions: dose 0.37-10 µM
[27] = test system: Jurkat; assay: Induction of ferroptosis in human Jurkat cells assessed as increase in lipid peroxidation incubated for 48 hrs by BODIPY 581/591 C11 staining based flow cytometry analysis; assay type: functional, cell-based
[28] = test system: Jurkat; assay: Induction of cell death in human Jurkat cells at 5 uM measured after 48 hrs in presence of Z-VAD-FMK by flow cytometry analysis; assay type: functional, cell-based
[29] = test system: Jurkat; assay: Induction of cell death in human Jurkat cells at 5 uM measured after 48 hrs in presence of necrostatin-1 by flow cytometry analysis; assay type: functional, cell-based
[30] = test system: Jurkat; assay: Induction of cell death in human Jurkat cells at 5 uM measured after 48 hrs in presence of ferrostatin-1 by flow cytometry analysis; assay type: functional, cell-based
[31] = test system: Jurkat; assay: Induction of cell death in human Jurkat cells at 5 uM measured after 48 hrs in presence of chloroquine by flow cytometry analysis; assay type: functional, cell-based
[32] = test system: Jurkat; assay: Induction of cell cycle arrest in human Jurkat cells assessed as accumulation of cells at G0/G1 phase measured after 48 hrs by PI staining based flow cytometry analysis; assay type: functional; conditions: dose 0.13-3.3 µM
[33] = test system: HCT-116; assay: Induction of cell cycle arrest in human HCT-116 cells assessed as accumulation of cells at G2/M phase measured after 48 hrs by PI staining based flow cytometry analysis; assay type: functional; conditions: dose 0.13-3.3 µM
[34] = test system: Jurkat; assay: cells; conditions: Homo sapiens
[35] = test system: Jurkat; assay: cells; conditions: Homo sapiens; remark: listed apart in the source
[36] = test system: Jurkat; assay: cells; conditions: Homo sapiens; remark: listed apart in the source
[37] = test system: Jurkat; assay: cells; conditions: Homo sapiens; remark: listed apart in the source
[38] = test system: THP-1; assay: cells; conditions: Homo sapiens
[39] = test system: HCT-116; assay: cells; conditions: Homo sapiens
[40] = test system: A549; assay: cells; conditions: Homo sapiens

## CCCCCCNNC(=O)c1ccc(CNC(=O)CN2CCC(c3ccc(NC4CCC(=O)NC4=O)cc3)CC2)cc1 (stereo not given)
[1]
  Activity: inactive
[2]
  Activity: inactive
[3]
  Activity: inactive
[4]
  Activity: Dose-Dependent Effect
[5]
  Activity: Active
[6]
  Activity: inactive
[7]
  Activity: Active
[8]
  Activity: Dose-Dependent Effect
[9]
  Activity: Dose-Dependent Effect
[10]
  Activity: Dose-Dependent Effect
[11]
  Activity: Dose-Dependent Effect
[12]
  Activity: Dose-Dependent Effect
[13]
  Activity: Active
[14]
  Activity: Active
[15]
  Activity: Active
[16]
  Activity: Active
[17]
  Activity: Dose-Dependent Effect
[18]
  Activity: Dose-Dependent Effect
[19]
  Activity: Active
[20]
  Activity: Active
[21]
  Activity: inactive
[22]
  Activity: Dose-Dependent Effect
[23]
  Activity: 4.28%
[24]
  Activity: Dose-Dependent Effect
[25]
  Activity: Active
[26]
  Activity: inactive
[27]
  Activity: inactive
[28]
  Activity: Active
[29]
  Activity: Active
[30]
  Activity: Active
[31]
  Activity: Active
[32]
  Activity: Dose-Dependent Effect
[33]
  Activity: Dose-Dependent Effect
[34]
  IC50: 1500 nM
[35]
  IC50: 2000 nM
[36]
  IC50: 2800 nM
[37]
  IC50: 2500 nM
[38]
  IC50: > 33300 nM
[39]
  IC50: 3800 nM
[40]
  IC50: 17500 nM

Source: ChEMBL document CHEMBL5584302, “Exploration of Hydrazide-Based HDAC8 PROTACs for the Treatment of Hematological Malignancies and Solid Tumors” (J Med Chem, 2024)
